The source made the active and inactive calls. The rule behind the calls is not given here.
Tests used:
Format in all cases: functional, organism-based
Mus musculus [1] = species: Mus musculus; test: Induction of IL-4 secretion in C57BL/6 mouse
Summary of the method: (§1)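 Mice dosed by intranasal instillation and killed after 24 h; bronchoalveolar lavage collected five times with PBS plus 3 mM EDTA; lavage fluid measured for a panel of 21 chemokines and cytokines.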

Mus musculus [2] = species: Mus musculus; test: Induction of MCP-1 secretion in C57BL/6 mouse; summary of the method: as §1
Mus musculus [3] = species: Mus musculus; test: Induction of VEGF secretion in C57BL/6 mouse; summary of the method: as §1
Mus musculus [4] = species: Mus musculus; test: Induction of IL-1alpha secretion in C57BL/6 mouse; summary of the method: as §1
Mus musculus [5] = species: Mus musculus; test: Induction of MIP-1beta secretion in C57BL/6 mouse; summary of the method: as §1
Mus musculus [6] = species: Mus musculus; test: Immunostimulatory activity in C57BL/6 mouse assessed as recruitment of inflammatory cells into bronchoalveolar spaces; details: Lung
Summary of the method: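 Compound given to mice by intranasal instillation; animals killed 24 h later and lungs lavaged five times with PBS containing 3 mM EDTA; total and differential inflammatory cell counts determined in the bronchoalveolar lavage.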

Mus musculus [7] = species: Mus musculus; test: Induction of TNFalpha secretion in C57BL/6 mouse; summary of the method: as §1
Mus musculus [8] = species: Mus musculus; test: Induction of IL1-beta secretion in C57BL/6 mouse; summary of the method: as §1
Mus musculus [9] = species: Mus musculus; test: Induction of IL-13 secretion in C57BL/6 mouse; summary of the method: as §1
Mus musculus [10] = species: Mus musculus; test: Induction of IL-9 secretion in C57BL/6 mouse; summary of the method: as §1
Mus musculus [11] = species: Mus musculus; test: Induction of KC secretion in C57BL/6 mouse; summary of the method: as §1
Mus musculus [12] = species: Mus musculus; test: Induction of RNATES secretion in C57BL/6 mouse; summary of the method: as §1
Mus musculus [13] = species: Mus musculus; test: Induction of IFN-gamma secretion in C57BL/6 mouse; summary of the method: as §1
Mus musculus [14] = species: Mus musculus; test: Induction of IL-2 secretion in C57BL/6 mouse; summary of the method: as §1
Mus musculus [15] = species: Mus musculus; test: Induction of IL-10 secretion in C57BL/6 mouse; summary of the method: as §1
Mus musculus [16] = species: Mus musculus; test: Induction of IL-17 secretion in C57BL/6 mouse; summary of the method: as §1
Mus musculus [17] = species: Mus musculus; test: Induction of IL-5 secretion in C57BL/6 mouse; summary of the method: as §1
Mus musculus [18] = species: Mus musculus; test: Induction of IL-6 secretion in C57BL/6 mouse; summary of the method: as §1
Mus musculus [19] = species: Mus musculus; test: Induction of GM-CSF secretion in C57BL/6 mouse; summary of the method: as §1
Mus musculus [20] = species: Mus musculus; test: Induction of IL-3 secretion in C57BL/6 mouse; summary of the method: as §1
Mus musculus [21] = species: Mus musculus; test: Induction of IL-12(p40) secretion in C57BL/6 mouse; summary of the method: as §1

In the case of `Nc1nc2ncn([C@@H]3O[C@@H]4COP(=O)(O)O[C@@H]5[C@H](O)[C@@H](n6cnc7nc(N)[nH]c(=O)c76)O[C@H]5COP(=O)(O)O[C@H]4[C@H]3O)c2c(=O)[nH]1`, the Activity (Mus musculus [1]) is reported as “inactive”, the Activity (Mus musculus [2]) is reported as “Dose-dependent effect” and the Activity (Mus musculus [3]) is reported as “inactive”. For the same molecule, the Activity (Mus musculus [4]) was “inactive”, the Activity (Mus musculus [5]) was “Dose-dependent effect” and the Activity (Mus musculus [6]) was “Dose-dependent effect”. For the same molecule, the Activity (Mus musculus [7]) was “Dose-dependent effect”, the Activity (Mus musculus [8]) was “Dose-dependent effect” and the Activity (Mus musculus [9]) was “inactive”. For the same molecule, the Activity (Mus musculus [10]) was “inactive”, the Activity (Mus musculus [11]) was “Dose-dependent effect” and the Activity (Mus musculus [12]) was “Dose-dependent effect”. The Activity (Mus musculus [13]) was “inactive”, the Activity (Mus musculus [14]) was “inactive” and the Activity (Mus musculus [15]) was “inactive”. The Activity (Mus musculus [16]) was “inactive”, the Activity (Mus musculus [17]) was “inactive” and the Activity (Mus musculus [18]) was “Dose-dependent effect”. The Activity (Mus musculus [19]) was “inactive”, the Activity (Mus musculus [20]) was “inactive” and the Activity (Mus musculus [21]) was “Dose-dependent effect”.

— ChEMBL document CHEMBL1152214, “Synthesis and immunostimulatory properties of the phosphorothioate analogues of cdiGMP” (Bioorg Med Chem Lett, 2008)
